hK5 inh: inhibitors of human kallikrein 5; recombinant hK5, fluorogenic AMC substrate cleavage; inhibition, % at 5 µM; 210,000 tested, 0.59% active;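 active = inhibition of 40% or more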;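 also: 0% = enzyme controls without compound and 100% = no-enzyme blanks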
Target sequence (Q9Y337 67-293 limits assumed): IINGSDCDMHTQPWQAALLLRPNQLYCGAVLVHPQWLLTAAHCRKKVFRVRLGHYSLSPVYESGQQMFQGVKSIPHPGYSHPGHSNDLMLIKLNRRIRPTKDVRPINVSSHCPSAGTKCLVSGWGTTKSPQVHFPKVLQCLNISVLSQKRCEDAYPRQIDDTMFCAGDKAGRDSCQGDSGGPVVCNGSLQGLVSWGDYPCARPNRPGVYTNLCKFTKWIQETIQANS
FXIa inh 1536: blocks human coagulation factor XIa protease activity. inhibition, % at 5 µM. purified FXIa, Boc-Glu-Ala-Arg-AMC fluorogenic substrate. 220,000 tested, 0.14% active;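 active = inhibition of at least 40%; inactive = inhibition below 40%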;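 also: fluorescence of freed AMC excited at 355 nm; 0% = enzyme without compound and 100% = no enzyme blank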
FXIIa inh 1536: factor XIIa (human) inhibition. purified FXIIa, Boc-QGR-AMC fluorogenic substrate, 2 h. inhibition, % at 5 µM. 220,000 tested, 0.3% active; in the data active = inhibition above about 40%;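 also: 0% = enzyme with no compound and 100% = blank without enzyme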
thrombin 1536: thrombin (human) inhibition | P00734 | alpha-thrombin, Boc-VPR-AMC fluorogenic substrate cleavage | inhibition, % at 5 µM | 220,000 tested, 0.26% active | AID 1046;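 active = inhibition at or above 40%; inactive = inhibition below 40%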;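 also: 0% = enzyme with no compound and 100% = wells without enzyme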
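Assay system: human alpha-thrombin enzyme. Reagent: Boc-VPR-AMC substrate, 15 µM final. Compound dosing: one concentration per compound, 5 µM, with 0.2% DMSO. Incubation: room-temperature reaction. Technique: AMC fluorescence, 355/460 nm. Measure: % inhibition relative to enzyme controls and enzyme-free blanks.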
* = called active by the depositor; / = no result shown. This is a sample that favours compounds with a hit; in the whole collection about 1% have one here.

SMILES	hK5 inh	FXIa inh 1536	FXIIa inh 1536	thrombin 1536
O=C(Nc1ccc(Br)cc1)c1cccc(S(=O)(=O)Nc2cnc3ccccc3c2)c1	-5.5	7.1	15.3	0.4
CC(/C=N/NC(=O)c1cc(-c2cccn2C)n[nH]1)=C\c1ccccc1	57.3*	52.5*	36.2	21.1
Cc1ccc(CCNC(=O)C2CCCN(C(=O)c3cc4sccc4n3C)C2)cc1 (stereo not given)	46.6*	9.4	6.8	27.8
C[n+]1cc(C(=O)N2CCCCC2)ccc1/C=C/c1c[nH]c2ccccc12	3.6	-1.4	8.4	-4.2
CCOC(=O)CNC(=O)Cn1cnc2c(nnn2-c2ccc(F)cc2)c1=O	44.9*	12.5	31.7	22.2
COc1ccc(S(=O)(=O)Nc2ccc(-n3cccc3)cc2)cc1	-5.8	-3.7	0.1	-7.6
CC(C)c1ccc(NC(=O)COc2ccccn2)cc1	20.8	31.0	26.4	88.8*
COc1cc(C(=O)O/N=C2/C=C(C)C(=O)C=C2C)cc(OC)c1OC	-5.8	-0.3	60.0*	-2.3
COc1cccc(C2CC(c3ccc(F)cc3)Nc3nc(N)nn32)c1 (stereo not given)	52.6*	14.2	12.0	19.5
C#CCNc1cc(C)nc2ncnn12	38.5	6.9	14.7	104.3*
CN(C)c1ccc(-c2nnn(CC(=O)Nc3ccccc3N3CCOCC3)n2)cc1	66.0*	4.5	8.3	8.3
Clc1cc2c(nn1)Nc1ccccc1S2	-1.1	2.5	8.7	3.9
CCN1/C(=C/c2ccc3cccc(C)c3[n+]2CC)Sc2ccccc21	50.7*	13.5	27.8	39.9
O=C(Cn1cnc2cc(Cl)ccc2c1=O)Nc1ccc2c(c1)OCO2	-8.4	-11.3	-3.7	-0.5
CCC(c1nnnn1Cc1cccs1)N1CCN(C2CCCC2)CC1 (stereo not given)	47.3*	9.1	11.7	0.3
Cc1nc(SCC(=O)NC(=O)NC(C)C)nc(C)c1C	50.1*	22.9	30.6	35.1
COc1ccc(N(C(=O)c2ccco2)S(=O)(=O)c2cccc([N+](=O)[O-])c2)cc1	-4.8	19.5	21.9	57.5*
N#CCCN(Cc1ccccc1)C(=O)c1cccs1	-2.7	2.9	7.3	3.0
CCCS(=O)(=O)N1CCN=C1SCc1cccc(C)c1	-10.4	-1.2	11.5	0.3
COc1ccc(NCC(=O)n2c(C)c(C)c3ccccc32)cc1OC	-8.1	0.8	8.6	-5.8
CSCc1nc2scc(-c3ccccc3)c2c(=O)[nH]1	11.3	28.2	28.8	41.2*
O=C(CO/N=C/c1ccccc1O)N1CCc2ccccc21	44.5*	5.1	3.7	25.1
Cn1c(Sc2ccc(C(F)(F)F)cc2[N+](=O)[O-])nnc1-c1ccccc1	50.7*	16.4	29.1	24.9
O=C1NN(c2ccc(Cl)c(Cl)c2)C(=O)/C1=C/c1cccc(OC(=O)c2cccs2)c1	5.0	2.6	0.0	1.1
COc1ccc([N+](=O)[O-])cc1NCc1ccco1	20.1	81.1*	22.3	6.4
SMILES	hK5 inh	FXIa inh 1536	FXIIa inh 1536	thrombin 1536
O=C(NCc1ccc(Cl)cc1Cl)C1CCN(S(=O)(=O)c2ccc3c(c2)OCCCO3)CC1	-7.3	9.7	3.6	-3.6
CN(C)c1ccc(N/C(N)=N/c2nc(C(F)(F)F)cc(C(F)(F)F)n2)cc1	-2.1	-1.8	5.7	1.0
COc1ccc(CCNC(=O)C(=O)N2CCCC2)cc1OC	-6.6	-5.8	-4.2	0.6
COc1ccc(/C=C/C(=O)N2CCN(S(=O)(=O)/C=C/c3ccccc3)CC2)cc1OC	-37.4	3.4	1.7	-7.1
Cc1cccc(N2N=C(C(=O)N3CC(=O)Nc4ccccc43)CCC2=O)c1	33.6	33.3	43.8*	22.3
COc1ccc(C(=O)c2c(NC(C)=O)sc3c2CCN(C(=O)OC(C)(C)C)C3)cc1	11.2	6.7	6.3	-4.3
CCOC(=O)CSC1=C(C#N)C(c2ccc(Cl)cc2)CC(=O)N1 (stereo not given)	45.4*	6.3	33.9	13.5
CC(=O)c1cc(CN2CCN(C3CCCCC3)C(CCO)C2)cs1 (stereo not given)	3.4	10.8	10.4	-12.5
CCC(CC)C(=O)Nc1cc(Cl)ccc1C	-1.9	-4.6	/	-6.4
CCOC(=O)Cn1cnc2c(nnn2-c2ccc(C)cc2)c1=O	0.5	-2.9	6.7	3.0
COc1ccc(CNC(=O)NC(C)(C)c2cccc(C(C)(C)NC(=O)NCc3ccc(OC)cc3)c2)cc1	44.1*	8.7	30.1	15.5
O=c1c2ccccc2nc2n1CCCCC2	-22.1	2.6	17.1	3.2
O=[N+]([O-])c1ccccc1NCCNS(=O)(=O)c1ccc(Cl)cc1	-0.5	9.3	13.4	3.6
CC(C)(C)n1nc2c(c1NC(=O)c1cc3ccccc3o1)CS(=O)(=O)C2	4.2	0.9	12.3	-9.8
O=c1[nH]c2ccccc2nc1-c1ccccc1	111.9*	19.3	18.2	10.9
Cc1c(-n2cc(C(=O)c3ccccc3O)cc(C#N)c2=O)c(=O)n(-c2ccccc2)n1C	64.7*	17.5	25.6	15.7
COc1ccc(-n2ncc3c(NCc4ccco4)ncnc32)cc1	-6.5	3.6	17.0	0.5
COC(C/C=C/[C@@H](O)COCc1ccccc1)OC	46.5*	27.6	37.0	17.1
COc1ccc(C2c3cc(OC)c(OC)cc3CCN2S(C)(=O)=O)cc1OC (stereo not given)	11.2	24.7	46.3*	29.4
O=C(CN(C(=O)c1ccccc1Cl)C1CCCCC1)Nc1ccc(Cl)c([N+](=O)[O-])c1	1.1	4.6	69.8*	0.2
O=C(NC(=S)NC1CCSC1=O)c1ccccc1Cl (stereo not given)	4.1	0.4	12.3	4.5
C=CCOC(=O)C1=C(C)Nc2[nH]c(=O)[nH]c(=O)c2C1c1ccccc1 (stereo not given)	18.5	67.3*	25.0	10.2
O=C(CN1CCN(c2ccccn2)CC1)Nc1ccccc1	-12.4	0.6	16.6	1.9
Cc1c(C#N)c(O)n(C)c(=O)c1N=Nc1ccc(S(N)(=O)=O)cc1	24.8	25.2	29.3	56.6*
Nc1nnc(SCc2ccc(F)cc2)n1-c1ccccc1	-10.4	3.2	11.5	1.5
SMILES	hK5 inh	FXIa inh 1536	FXIIa inh 1536	thrombin 1536
Cc1nc2ccc(NC(=O)c3cccc(S(=O)(=O)N4CC(C)OC(C)C4)c3)cc2s1 (stereo not given)	-5.6	-9.5	10.0	4.8
COc1ccc(OC)c(NC(=O)CSc2nnnn2C)c1	-21.8	11.7	3.9	-1.1
Cc1ccc2nc(NC(=O)CSCC(=O)OCC(=O)c3ccccc3)sc2c1	-10.6	9.6	9.7	93.5*
NCCCCCc1nnc(SCC(N)=O)o1	/	-2.9	8.2	-4.4
Cc1ccc(NC(=O)C2CC(=O)N/C(=N/N=C/c3ccco3)S2)cc1C (stereo not given)	-4.2	-7.4	-3.2	19.5
O=C(NC(NC(=S)Nc1cc(Cl)ccc1Cl)C(Cl)(Cl)Cl)c1ccco1 (stereo not given)	-0.8	-2.3	1.2	0.1
CCOC(=O)Nc1ccc2c(c1)nc(CN1CCCCC1)n2C	-1.0	-2.8	7.1	-6.7
COCCn1c(N/N=C(C)/C=C/c2ccccc2)nc2c1c(=O)[nH]c(=O)n2C	6.4	1.6	14.3	-5.8
CC(C)(C)NC(=O)Cn1ccc(=N)c2ccccc21	24.1	15.3	21.2	18.0

Compound activity (PubChem)
